According to article PMC8915191 (Clinical cancer research : an official journal of the …, 2019):
“And” between values parts separate entries of the source, which are not always exact repeats. Equal values may be shown once.

Tests used:
[1] = system: advanced clear cell renal carcinoma (ccRCC); conditions: cited from earlier work
[2] = system: peripheral blood mononuclear cells; test: Autophagic vesicles in serial PBMC by quantitative electron microscopy; format: in vivo, human; conditions: after one week of everolimus alone; 11 patients
How it was run: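 Cancer patients took everolimus 10 mg alone for one week, then HCQ 400 or 600 mg twice daily was added. Serial PBMC were collected before treatment, after one cycle and after two cycles (one week of everolimus alone; one month combined) in a limited number of patients (3 at 400 mg, 8 at 600 mg). PBMC were fixed for quantitative EM of autophagic vesicles.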

[3] = system: patients with advanced RCC; conditions: human, in vivo, po, 5 weeks
[4] = HCQ population pharmacokinetics, whole blood concentrations by HPLC-MS/MS; format: in vivo, human
How it was run: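 HCQ 400 or 600 mg twice daily was given with everolimus, with a draw at each visit plus intensive sampling in a few patients (pre-dose, 15 min, 30 min, 1, 2, 3, 4, 6 h). Heparinized whole blood was stored at −70 °C and spiked with d4-HCQ internal standard. It was acetonitrile/methanol-precipitated and run on LC-MS/MS (positive ESI, MRM 337.275→248.152) in duplicate. The curve was 1–7500 ng/mL (LLOQ 1.0 ng/mL). A 2-compartment first-order-absorption model was fitted.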

[5] = no reference given; cited from earlier work
mTOR = conditions: cited from earlier work
[6] = 2-compartment population PK model, 27 patients, oral HCQ
[7] = 1000 bootstrap runs, population PK model

CO[C@H]1C[C@@H]2CC[C@@H](C)[C@@](O)(O2)C(=O)C(=O)N2CCCC[C@H]2C(=O)O[C@H]([C@H](C)C[C@@H]2CC[C@@H](OCCO)[C@H](OC)C2)CC(=O)[C@H](C)/C=C(\C)[C@@H](O)[C@@H](OC)C(=O)[C@H](C)C[C@H](C)/C=C/C=C/C=C/1C [everolimus, Everolimus]
Hazard ratio for PFS, everolimus versus placebo ([1]; 95% CI 0.22–0.40, p<0·0001): 0.30
Median PFS, everolimus alone, CHECKMATE 025 [1]: 4.6 months
Median PFS, everolimus alone, METEOR [1]: 3.8 months
Response rate, everolimus single agent [1]: 1%
Median PFS, everolimus alone, RECORD-1 ([1]; everolimus 10 mg daily after TKI progression): 4.01 months and 4 months
Drug-induced change in autophagic vesicles in PBMC [2]: no significant drug-induced changes

CCN(CCO)CCCC(C)Nc1ccnc2cc(Cl)ccc12 (stereo not drawn) [HCQ, Hydroxychloroquine]
Recommended phase II dose (RP2D) of HCQ [3]: 600 mg
Cl/F, apparent oral clearance, Model estimate [4, 6]: 7.98 L/h
Q, intercompartmental clearance, Model estimate [4, 6]: 14.98 L/h
V2/F, apparent peripheral volume of distribution, Model estimate [4, 6]: 3604.83 L
Ka, absorption rate constant, Model estimate ([4]; 2-compartment population PK model, 163 blood samples from 27 patients, oral HCQ): 0.93 h
Cl/F, apparent oral clearance, Bootstrap Estimate [4, 7]: 8.00 L/h
Ka, absorption rate constant, Bootstrap Estimate [4, 7]: 1.00 h
Q, intercompartmental clearance, Bootstrap Estimate [4, 7]: 15.02 L/h
V2/F, apparent peripheral volume of distribution, Bootstrap Estimate [4, 7]: 3598.91 L
Vd/F ([4]; human, whole blood, po): 600 L
Plasma protein binding [5]: not extensively bound to plasma proteins

CO[C@H]1C[C@@H]2CC[C@@H](C)[C@@](O)(O2)C(=O)C(=O)N2CCCC[C@H]2C(=O)O[C@H]([C@H](C)C[C@@H]2CC[C@@H](OC(=O)C(C)(CO)CO)[C@H](OC)C2)CC(=O)[C@H](C)/C=C(\C)[C@@H](O)[C@@H](OC)C(=O)[C@H](C)C[C@H](C)/C=C/C=C/C=C/1C [temsirolimus]
mTOR inhibition in PBMC (mTOR): sustained mTOR inhibition
